Experimental data published in ChEMBL document CHEMBL5678801, “A benzothiophene inhibitor of mitogen-activated protein kinase-activated protein kinase 2 inhibits tumor necrosis factor alpha production and has oral anti-inflammatory efficacy in acute and chronic models of inflammation” (J Pharmacol Exp Ther, 2010).
pIC50: −log10 of the molar value.

Tests used:
[1] = Cmax in chronic SCW-induced arthritis Lewis rat model plasma at ED50 concentration; format: ADME, cell-free
Procedure, shortened: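 Female Lewis rats (125-140 g) received a single i.p. streptococcal cell wall injection. Animals showing the acute phase were pooled, 4-8 per group over three experiments. Dosing was oral gavage b.i.d., days 10-21, in methylcellulose-Tween-20 vehicle. Hind paw volume was read by displacement plethysmometer on day 21, as % inhibition of swelling. Plasma was sampled up to 11 h after the last dose, 3 rats per dose. ED values came from fitted curves.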

[2] = target: MAP kinase-interacting serine/threonine-protein kinase 1 (Homo sapiens, UniProt Q9BUB5); assay: Inhibition of recombinant MNK1 (unknown origin) expressed in Escherichia coli using KKKALSRQLSVAA as substrate incubated for 1 hr followed by substrate addition in presence of ATP
Sequence of MAP kinase-interacting serine/threonine-protein kinase 1 (Q9BUB5 whole entry): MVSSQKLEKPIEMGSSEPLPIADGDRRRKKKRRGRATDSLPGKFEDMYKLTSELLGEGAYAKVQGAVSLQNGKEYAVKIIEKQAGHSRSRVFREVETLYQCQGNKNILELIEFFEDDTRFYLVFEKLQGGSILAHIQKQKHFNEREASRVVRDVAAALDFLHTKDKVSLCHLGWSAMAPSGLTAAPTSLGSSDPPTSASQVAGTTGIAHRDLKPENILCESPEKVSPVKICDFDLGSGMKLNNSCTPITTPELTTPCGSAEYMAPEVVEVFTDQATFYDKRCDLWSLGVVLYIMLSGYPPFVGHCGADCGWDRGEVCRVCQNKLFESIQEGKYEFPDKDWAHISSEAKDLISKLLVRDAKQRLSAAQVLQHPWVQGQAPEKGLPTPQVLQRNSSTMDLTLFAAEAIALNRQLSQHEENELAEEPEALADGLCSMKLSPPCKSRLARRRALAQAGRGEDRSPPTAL
Procedure, shortened: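 Recombinant MAPKAP kinase was first activated with activated p38α (1:50 molar ratio) and 250 μM ATP for 1 hr at 30°C. Activity was then assayed at Km(app) MgATP by ion-exchange separation of 33P-labeled product peptide. IC50 was taken from duplicate experiments.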

[3] = Inhibition of recombinant RSK1/2/3/4 (unknown origin) using KKKALSRQLSVAA as substrate incubated for 1 hr followed by substrate addition in presence of ATP; set-up: species or system Homo sapiens
Procedure, shortened: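 MAPKAP family kinases were activated by p38α (1:50 molar, 250 μM ATP, 1 h, 30°C). Assays ran in 20 mM HEPES pH 7.5, 10 mM MgCl2, 1 mM DTT, 0.01% BSA, 0.0005% Tween-20, at MgATP fixed at each enzyme's Km(app). The 33P-labelled product peptide was separated by ion exchange. Duplicate experiments. MSK1 (367-802) and MSK2 (351-772) were N-terminal 6xHis constructs from Sf9 cells.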

[4] = target: T1, Serine/threonine-protein kinase BRSK1 (Homo sapiens, UniProt Q8TDC3); assay: Inhibition of BrSK1 (unknown origin)
T1 sequence (Q8TDC3 whole entry): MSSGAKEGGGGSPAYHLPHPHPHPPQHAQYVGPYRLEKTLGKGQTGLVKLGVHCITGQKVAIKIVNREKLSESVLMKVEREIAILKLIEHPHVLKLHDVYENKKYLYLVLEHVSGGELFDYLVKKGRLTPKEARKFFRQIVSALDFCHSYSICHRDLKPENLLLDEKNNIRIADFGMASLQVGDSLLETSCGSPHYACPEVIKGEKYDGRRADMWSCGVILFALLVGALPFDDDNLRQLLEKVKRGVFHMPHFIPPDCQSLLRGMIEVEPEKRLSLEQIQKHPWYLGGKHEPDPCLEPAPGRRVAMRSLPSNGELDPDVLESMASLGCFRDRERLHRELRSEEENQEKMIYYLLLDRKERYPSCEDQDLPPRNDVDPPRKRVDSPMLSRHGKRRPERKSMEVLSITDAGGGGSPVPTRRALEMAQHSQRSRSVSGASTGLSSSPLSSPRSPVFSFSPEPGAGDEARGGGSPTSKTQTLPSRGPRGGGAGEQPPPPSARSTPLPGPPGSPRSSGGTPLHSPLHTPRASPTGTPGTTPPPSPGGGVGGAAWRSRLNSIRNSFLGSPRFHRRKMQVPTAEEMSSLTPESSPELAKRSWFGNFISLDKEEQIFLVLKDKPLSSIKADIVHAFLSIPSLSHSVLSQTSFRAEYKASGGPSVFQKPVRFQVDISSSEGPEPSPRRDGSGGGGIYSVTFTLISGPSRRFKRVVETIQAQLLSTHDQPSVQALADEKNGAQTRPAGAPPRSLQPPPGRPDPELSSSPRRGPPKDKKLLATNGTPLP
Procedure, shortened: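 Selectivity profiling began with a 200-kinase screen at 1 μM compound; kinases above 50% inhibition were then titrated for IC50. MgATP was fixed at each enzyme's Km(app). Buffer was 20 mM HEPES pH 7.5 with 10 mM MgCl2, 1 mM DTT, 0.01% BSA and 0.0005% Tween-20. Endpoint reactions were stopped in the linear phase with 30 mM EDTA.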

[5] = target: T2, Phosphorylase b kinase gamma catalytic chain, liver/testis isoform (Homo sapiens, UniProt P15735); assay: Inhibition of PhKgamma2 (unknown origin)
T2 sequence (P15735 whole entry): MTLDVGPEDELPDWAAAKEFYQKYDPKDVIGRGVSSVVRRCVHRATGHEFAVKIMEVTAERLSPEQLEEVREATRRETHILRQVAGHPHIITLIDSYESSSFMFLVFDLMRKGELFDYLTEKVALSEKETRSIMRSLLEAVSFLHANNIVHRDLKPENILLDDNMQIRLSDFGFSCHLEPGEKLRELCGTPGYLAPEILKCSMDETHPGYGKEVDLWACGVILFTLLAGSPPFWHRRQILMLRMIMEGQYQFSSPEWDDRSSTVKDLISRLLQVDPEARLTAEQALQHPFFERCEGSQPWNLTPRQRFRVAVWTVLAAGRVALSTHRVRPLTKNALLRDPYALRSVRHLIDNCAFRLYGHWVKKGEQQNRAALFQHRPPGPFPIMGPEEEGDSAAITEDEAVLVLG
Procedure, shortened: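 Kinase panel: 200 kinases were first screened at 1 μM inhibitor for percent inhibition. Those above 50% inhibition were then titrated for IC50. MgATP was fixed at the Km(app) determined for each enzyme.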

[6] = Antiinflammatory activity in human PBMC cells assessed as inhibition of LPS induced IL-1 beta production preincubated for 1 hr followed by LPS stimulation and measured after 16 hrs by MSD analysis; format: functional, cell-based
Procedure, shortened: (§1)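 Human PBMCs were pretreated with compound for 1 h (<1% DMSO final), then stimulated with LPS 100 ng/ml at 37°C. Cytokines in culture media were read by MSD 4-plex: TNFα at 4 h; IL-1β, IL-6 and IL-8 at 16 h. Data are means ±S.E.M. of two independent experiments in duplicate, three donors. IC50 by 4-parameter nonlinear regression.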

[7] = Antiinflammatory activity in human PBMC cells assessed as inhibition of LPS induced IL-8 production preincubated for 1 hr followed by LPS stimulation and measured after 16 hrs by MSD analysis; format: functional, cell-based; procedure, shortened: as §1
[8] = Antiinflammatory activity in human Whole blood cell assessed as inhibition of LPS induced IL-8 production preincubated for 1 hr followed by LPS stimulation and measured after 16 hrs by MSD analysis; format: functional, cell-based
Procedure, shortened: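 Human whole blood was stimulated ex vivo with LPS 100 ng/ml. Plasma cytokines were read by MSD 4-plex: TNFα at 4 h; IL-1β, IL-6 and IL-8 at 16 h. Data are means ±S.E.M. of two independent experiments in duplicate, three donors. IC50 by 4-parameter nonlinear regression.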

Rattus norvegicus = assay: Antiinflammatory activity in acute LPS induced TNF-alpha production in Lewis rat model administered via oral dose pretreated for 4 hrs followed by LPS stimulation and measured after 90 mins […]; format: functional; conditions: 5.5 h, time 330 min
Procedure, shortened: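 Male Lewis rats (225-250 g, 5 per group) were fasted 18 h, then dosed orally at 0.2-60 mg/kg as a suspension in 0.5% methylcellulose/0.025% Tween 20. LPS 1 mg/kg was given i.v. 4 h later. Blood was taken by cardiac puncture 90 min after LPS. Serum TNFα was read by ELISA and drug by LC-MS/MS, three independent experiments. 4-parameter fit. Unbound values were corrected with measured rat plasma protein binding.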

Cmax [1]: 11 µM | pIC50 [2]: 5.52 | pIC50 [3]: < 6.00 | pIC50 [4]: 6.73 | pIC50 [5]: 6.28 | pIC50 [6]: 5.57 | pIC50 [7]: 5.59 | pIC50 [8]: < 4.70
SMILES: Cc1ccc(-c2ccc3c(ccc4sc5c(c43)NC[C@@H](C)NC5=O)n2)cn1
ED50 (Rattus norvegicus): 6.9 mg/kg | ED80 (Rattus norvegicus): 19 mg/kg
